Measurements reported in ChEMBL document CHEMBL4610092, “Cytotoxic Nitrogenated Azaphilones from the Deep-Sea-Derived Fungus Chaetomium globosum MP4-S01-7” (J Nat Prod, 2020).

Columns and labels:
MGC-803 [1] = test: Cell cycle arrest in human MGC803 cells assessed as accumulation at S-phase at 0.5 uM measured after 24 hrs by propidium iodide staining based flow cytometry (reference value: 33%); type: functional
AGS [2] = test: Induction of apoptosis in human AGS cells assessed as early apoptotic cells at 5 uM measured after 48 hrs FITC-A/PE-A staining based flow cytometry (reference value: 1.77 to 2.91%); type: functional
AGS [3] = test: Induction of apoptosis in human AGS cells assessed as late apoptotic cells at 5 uM measured after 48 hrs FITC-A/PE-A staining based flow cytometry (reference value: 1.89 to 3.49%); type: functional
AGS [4] = test: Cytotoxicity against human AGS cells assessed as reduction in cell viability measured after 72 hrs by CCK8 assay; type: functional, cell-based
Procedure, shortened: (§1)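 MGC803 or AGS cells (RPMI 1640, 10% FBS, 5% CO₂, 37 °C) plated at 3 × 10³ per well overnight, then exposed to 0.1–10 μM for 72 h. Viability was read by CCK8 absorbance at 450 nm, and IC₅₀ was calculated from the concentration series.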

MGC-803 [5] = test: Induction of apoptosis in human MGC803 cells assessed as late apoptotic cells at 0.5 uM measured after 48 hrs FITC-A/PE-A staining based flow cytometry (reference value: 0.9 to 2.18%); type: functional
MGC-803 [6] = test: Induction of apoptosis in human MGC803 cells assessed as early apoptotic cells at 0.5 uM measured after 48 hrs FITC-A/PE-A staining based flow cytometry (reference value: 0.59 to 3.54%); type: functional
MGC-803 [7] = test: Induction of apoptosis in human MGC803 cells assessed as necrotic cells at 1 uM measured after 48 hrs FITC-A/PE-A staining based flow cytometry (reference value: 0.9 to 2.18%); type: functional
MGC-803 [8] = test: Induction of apoptosis in human MGC803 cells assessed as viable cells at 0.5 uM measured after 48 hrs FITC-A/PE-A staining based flow cytometry (reference value: 94.89 to 96.41%); type: functional; details: MGC-803, 48 h, read-out: Activity
MGC-803 [9] = test: Induction of apoptosis in human MGC803 cells assessed as late apoptotic cells at 1 uM measured after 48 hrs FITC-A/PE-A staining based flow cytometry (reference value: 0.67 to 0.82%); type: functional
MGC-803 [10] = test: Induction of apoptosis in human MGC803 cells assessed as viable cells at 5 uM measured after 48 hrs FITC-A/PE-A staining based flow cytometry (reference value: 94.89 to 96.41%); type: functional; details: MGC-803, 48 h, read-out: Activity
MGC-803 [11] = test: Cell cycle arrest in human MGC803 cells assessed as accumulation at S-phase at 1 uM measured after 24 hrs by propidium iodide staining based flow cytometry (reference value: 33%); type: functional
AGS [12] = test: Induction of apoptosis in human AGS cells assessed as necrotic cells at 0.5 uM measured after 48 hrs FITC-A/PE-A staining based flow cytometry (reference value: 1.35 to 2.69%); type: functional
AGS [13] = test: Induction of apoptosis in human AGS cells assessed as late apoptotic cells at 1 uM measured after 48 hrs FITC-A/PE-A staining based flow cytometry (reference value: 1.89 to 3.49%); type: functional
AGS [14] = test: Induction of apoptosis in human AGS cells assessed as early apoptotic cells at 0.2 uM measured after 48 hrs FITC-A/PE-A staining based flow cytometry (reference value: 1.77 to 2.91%); type: functional
MGC-803 [15] = test: Induction of apoptosis in human MGC803 cells assessed as early apoptotic cells at 5 uM measured after 48 hrs FITC-A/PE-A staining based flow cytometry (reference value: 0.59 to 3.54%); type: functional
MGC-803 [16] = test: Induction of apoptosis in human MGC803 cells assessed as viable cells at 0.2 uM measured after 48 hrs FITC-A/PE-A staining based flow cytometry (reference value: 94.89 to 96.41%); type: functional; details: MGC-803, 48 h, read-out: Activity
MGC-803 [17] = test: Cell cycle arrest in human MGC803 cells assessed as accumulation at S-phase at 0.2 uM measured after 24 hrs by propidium iodide staining based flow cytometry (reference value: 33%); type: functional
AGS [18] = test: Induction of apoptosis in human AGS cells assessed as early apoptotic cells at 0.5 uM measured after 48 hrs FITC-A/PE-A staining based flow cytometry (reference value: 1.77 to 2.91%); type: functional
AGS [19] = test: Induction of apoptosis in human AGS cells assessed as late apoptotic cells at 0.5 uM measured after 48 hrs FITC-A/PE-A staining based flow cytometry (reference value: 1.89 to 3.49%); type: functional
MGC-803 [20] = test: Induction of apoptosis in human MGC803 cells measured after 48 hrs FITC-A/PE-A staining based flow cytometry; type: functional, cell-based
MGC-803 [21] = test: Cell cycle arrest in human MGC803 cells assessed as increase in accumulation at G1-phase measured after 24 hrs by propidium iodide staining based flow cytometry; type: functional
AGS [22] = test: Induction of apoptosis in human AGS cells assessed as viable cells at 0.5 uM measured after 48 hrs FITC-A/PE-A staining based flow cytometry (reference value: 92.05 to 93.85%); type: functional; details: read-out: Activity
MGC-803 [23] = test: Cell cycle arrest in human MGC803 cells assessed as accumulation at G1-phase at 1 uM measured after 24 hrs by propidium iodide staining based flow cytometry (reference value: 45%); type: functional
MGC-803 [24] = test: Cell cycle arrest in human MGC803 cells assessed as accumulation at G2/M-phase at 0.2 uM measured after 24 hrs by propidium iodide staining based flow cytometry (reference value: 22%); type: functional
MGC-803 [25] = test: Induction of apoptosis in human MGC803 cells assessed as early apoptotic cells at 0.2 uM measured after 48 hrs FITC-A/PE-A staining based flow cytometry (reference value: 0.59 to 3.54%); type: functional
AGS [26] = test: Induction of apoptosis in human AGS cells measured after 48 hrs FITC-A/PE-A staining based flow cytometry; type: functional, cell-based
MGC-803 [27] = test: Cytotoxicity against human MGC803 cells assessed as reduction in cell viability measured after 72 hrs by CCK8 assay; type: functional, cell-based; details: MGC-803, 72 h; procedure, shortened: as §1
MGC-803 [28] = test: Cell cycle arrest in human MGC803 cells assessed as accumulation at G2/M-phase at 0.5 uM measured after 24 hrs by propidium iodide staining based flow cytometry (reference value: 22%); type: functional
MGC-803 [29] = test: Cell cycle arrest in human MGC803 cells assessed as accumulation at G2/M-phase at 1 uM measured after 24 hrs by propidium iodide staining based flow cytometry (reference value: 22%); type: functional
AGS [30] = test: Induction of apoptosis in human AGS cells assessed as viable cells at 5 uM measured after 48 hrs FITC-A/PE-A staining based flow cytometry (reference value: 92.05 to 93.85%); type: functional; details: read-out: Activity
AGS [31] = test: Induction of apoptosis in human AGS cells assessed as necrotic cells at 5 uM measured after 48 hrs FITC-A/PE-A staining based flow cytometry (reference value: 1.35 to 2.69%); type: functional
MGC-803 [32] = test: Induction of apoptosis in human MGC803 cells assessed as viable cells at 1 uM measured after 48 hrs FITC-A/PE-A staining based flow cytometry (reference value: 94.89 to 96.41%); type: functional; details: MGC-803, 48 h, read-out: Activity
AGS [33] = test: Induction of apoptosis in human AGS cells assessed as viable cells at 0.2 uM measured after 48 hrs FITC-A/PE-A staining based flow cytometry (reference value: 92.05 to 93.85%); type: functional; details: read-out: Activity

For `CC[C@H](C)/C=C/C1=CC2=C(Cl)C(=O)[C@@]3(C)OC(=O)C(C(=O)[C@@H](C)[C@@H](C)O)=C3C2=CN1C/C=C(\C)CCC=C(C)C`, the Activity (MGC-803 [1]) was 28%, the Activity (AGS [2]) was 1.86% and the Activity (AGS [3]) was 86.77%. It also gave an IC50 (AGS [4]) of 620 nM, an Activity (MGC-803 [5]) of 2.85% and an Activity (MGC-803 [6]) of 2.65%. For the same compound, the Activity (MGC-803 [7]) was 6.01%, the viability at 0.5 µM (MGC-803 [8]) was 91.3% and the Activity (MGC-803 [9]) was 18.17%. The viability at 5 µM (MGC-803 [10]) was 20.1%, the Activity (MGC-803 [11]) was 32% and the Activity (AGS [12]) was 2.85%. It also gave an Activity (AGS [13]) of 35.16%, an Activity (AGS [14]) of 2.78% and an Activity (MGC-803 [15]) of 6.2%. It also gave a viability at 0.2 µM (MGC-803 [16]) of 90.7%, an Activity (MGC-803 [17]) of 30% and an Activity (AGS [18]) of 5.89%. The Activity (AGS [19]) was 3.01%, the Activity (MGC-803 [20]) was “Dose-dependent effect” and the Activity (MGC-803 [21]) was “Dose-dependent effect”. The viability at 0.5 µM (AGS [22]) was 88.2%, the Activity (MGC-803 [23]) was 58% and the Activity (MGC-803 [24]) was 23%. For the same compound, the Activity (MGC-803 [25]) was 2.96%, the Activity (AGS [26]) was “Dose-dependent effect” and the IC50 (MGC-803 [27]) was 460 nM. It also gave an Activity (MGC-803 [28]) of 24%, an Activity (MGC-803 [29]) of 9.4% and a viability at 5 µM (AGS [30]) of 8.93%. The Activity (AGS [31]) was 2.44%, the viability at 1 µM (MGC-803 [32]) was 71.7% and the viability at 0.2 µM (AGS [33]) was 93.2%.
